According to ChEMBL document CHEMBL1130270, “Design of [R-(Z)]-(+)-alpha-(methoxyimino)-1-azabicyclo[2.2.2]octane-3-acetonitri le (SB 202026), a functionally selective azabicyclic muscarinic M1 agonist incorporating the N-methoxy imidoyl nitrile group as a novel ester bioisostere” (J Med Chem, 1997):

Tests used:
[1] = molecular target: Muscarinic acetylcholine receptor; experiment: In vitro affinity evaluated using [3H]- oxotremorine as radioligand in rat cerebral cortex for muscarinic acetylcholine receptor; format: tissue-based
[2] = molecular target: Muscarinic acetylcholine receptor; experiment: In vitro affinity evaluated using [3H]- quinuclidinyl benzilate as radioligand in rat cerebral cortex for muscarinic acetylcholine receptor; format: tissue-based
[3] = molecular target: T1, Muscarinic acetylcholine receptor M1 (Homo sapiens, UniProt P11229); experiment: In vitro affinity against human Muscarinic acetylcholine receptor M1 using quinuclidynyl benzylate (QNB)
T1 sequence (P11229 whole entry): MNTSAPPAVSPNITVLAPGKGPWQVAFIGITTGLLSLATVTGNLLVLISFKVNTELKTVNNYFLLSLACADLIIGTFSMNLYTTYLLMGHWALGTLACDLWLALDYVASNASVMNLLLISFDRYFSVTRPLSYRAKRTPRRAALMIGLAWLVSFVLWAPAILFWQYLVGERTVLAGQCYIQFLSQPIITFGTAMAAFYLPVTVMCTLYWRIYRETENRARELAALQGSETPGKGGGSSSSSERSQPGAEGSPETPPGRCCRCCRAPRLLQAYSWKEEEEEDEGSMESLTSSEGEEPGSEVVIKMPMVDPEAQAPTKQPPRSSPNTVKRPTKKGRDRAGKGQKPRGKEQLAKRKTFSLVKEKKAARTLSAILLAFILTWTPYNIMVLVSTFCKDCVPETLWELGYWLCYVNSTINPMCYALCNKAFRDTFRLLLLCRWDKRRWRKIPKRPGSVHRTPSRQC

[4] = molecular target: T2, Muscarinic acetylcholine receptor M3 (Homo sapiens, UniProt P20309); experiment: In vitro affinity is evaluated, using quinuclidynyl benzylate (QNB) as radioligand in human cloned Muscarinic acetylcholine receptor M3
[5] = molecular target: T3, Muscarinic acetylcholine receptor M2 (Homo sapiens, UniProt P08172); experiment: In vitro affinity is evaluated, using quinuclidynyl benzylate (QNB) as radioligand in human cloned Muscarinic acetylcholine receptor M2
T3 sequence (P08172 whole entry): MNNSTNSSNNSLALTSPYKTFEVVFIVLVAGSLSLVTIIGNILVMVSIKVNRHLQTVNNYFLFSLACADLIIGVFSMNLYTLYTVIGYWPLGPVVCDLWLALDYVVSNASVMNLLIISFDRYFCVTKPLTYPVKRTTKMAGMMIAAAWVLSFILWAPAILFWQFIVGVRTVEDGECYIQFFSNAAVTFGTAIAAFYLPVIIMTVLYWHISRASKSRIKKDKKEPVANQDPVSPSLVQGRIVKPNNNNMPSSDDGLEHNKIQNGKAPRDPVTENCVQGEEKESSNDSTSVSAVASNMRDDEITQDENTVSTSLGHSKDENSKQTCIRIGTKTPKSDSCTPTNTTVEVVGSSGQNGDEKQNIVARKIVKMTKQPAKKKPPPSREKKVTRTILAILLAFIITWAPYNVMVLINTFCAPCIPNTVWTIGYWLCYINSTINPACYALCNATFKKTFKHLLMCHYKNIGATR

[6] = molecular target: T4, Muscarinic acetylcholine receptor M4 (Homo sapiens, UniProt P08173); experiment: In vitro affinity is evaluated, using quinuclidynyl benzylate (QNB) as radioligand in human cloned Muscarinic acetylcholine receptor M4
T4 sequence (P08173 whole entry): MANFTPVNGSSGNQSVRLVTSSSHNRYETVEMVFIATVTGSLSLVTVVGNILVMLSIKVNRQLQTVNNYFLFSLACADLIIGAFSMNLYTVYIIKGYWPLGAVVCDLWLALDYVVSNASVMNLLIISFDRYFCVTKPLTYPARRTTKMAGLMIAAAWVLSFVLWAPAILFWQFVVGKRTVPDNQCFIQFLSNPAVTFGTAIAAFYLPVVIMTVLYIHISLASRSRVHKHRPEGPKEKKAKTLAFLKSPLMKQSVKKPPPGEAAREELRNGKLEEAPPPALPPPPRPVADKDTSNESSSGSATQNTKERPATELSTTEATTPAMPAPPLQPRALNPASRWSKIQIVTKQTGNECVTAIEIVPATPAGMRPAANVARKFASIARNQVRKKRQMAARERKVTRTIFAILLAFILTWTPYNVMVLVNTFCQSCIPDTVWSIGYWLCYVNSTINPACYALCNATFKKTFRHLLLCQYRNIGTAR

Rattus norvegicus [7] = experiment: Dose producing 50% fall in blood pressure in anesthetized rats; format: functional
Method in brief: (§1)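 Male Hooded Lister rats (300-380 g) under urethane anaesthesia, 37 °C. Increasing iv doses via femoral vein at 45 min intervals. BP recorded from carotid artery; HR derived from the BP signal. Peak effect within 1 min, expressed as % of predose. Value is the dose giving a transient 50% fall in mean BP or HR; 95% confidence limits.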

Rattus norvegicus [8] = experiment: Dose producing 50% fall in heart rate in anesthetized rats; format: functional; method in brief: as §1
Rattus norvegicus [9] = experiment: Dose producing […] rhythmic slow wave activity in anesthetized rats; format: functional
[10] = Ratio of 50% fall blood pressure to that of rhythmic slow wave activity in anesthetized rats; format: functional
Method in brief: (§2)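 Same anaesthetized-rat dosing as above. Ratio of iv dose giving a transient 50% fall in BP (or HR) to the iv dose giving an arecoline-equivalent (0.32 mg/kg) change in hippocampal theta power.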

[11] = Ratio of 50% fall in heart rate to that of […] slow wave activity in anesthetized rats; format: functional; method in brief: as §2
[12] = Dissociation constant is the negative logarithm of the equilibrium coefficient of the neutral and charged forms of the compound; format: physicochemical
[13] = Partition coefficient is determined in octanol/buffer solution at pH 12; format: physicochemical
[14] = Distribution coefficient is the ratio of concentration in lipid phase to the concentration of compound in aqueous phase.; format: physicochemical
Method in brief: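 Calculated for pH 7.3, not measured. D is the concentration of compound in the lipid phase divided by the concentration of all species in the aqueous phase.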

[15] = Ratio of 50% fall in heart rate to that of in blood pressure in anesthetized rats; format: functional
[16] = molecular target: T2, Muscarinic acetylcholine receptor M3; experiment: In vitro affinity is evaluated, using quinuclidynyl benzylate (QNB)radioligand in human cloned Muscarinic acetylcholine receptor M3
Method in brief: (§3)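 Membranes from CHO cells transfected with human m2, m3 or m4 receptors, prepared in 50 mM Tris (pH 7.4 at 37 °C). Displacement of 0.1 nM [3H]QNB; nonspecific binding defined with atropine sulfate. Incubated to equilibrium at 37 °C, ended by rapid vacuum filtration.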

[17] = molecular target: T3, Muscarinic acetylcholine receptor M2; experiment: In vitro affinity is evaluated, using quinuclidinyl benzilate (QNB) as radioligand in human cloned Muscarinic acetylcholine receptor M2; method in brief: as §3
[18] = molecular target: T4, Muscarinic acetylcholine receptor M4; experiment: In vitro affinity is evaluated, using quinuclidynyl benzylate (QNB) radioligand in human cloned Muscarinic acetylcholine receptor M4; method in brief: as §3
Mus musculus [19] = species: Mus musculus; experiment: Extrapyramidal effects was assessed from the dose producing tremors; format: functional
Method in brief: (§4)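 Male CD1 mice (25-35 g), dosed sc. Tremor scored subjectively: 0 absent, 1 mild, 2 moderate, 3 severe.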

Mus musculus [20] = experiment: Tremorigenic effects were assessed in mice after subcutaneous administration of the compound; format: functional; conditions: sc; method in brief: as §4
Rattus norvegicus [21] = species: Rattus norvegicus; experiment: Dose producing […] rhythmic slow wave activity in rat
Rattus norvegicus [22] = experiment: Dose producing 50 % fall in heart rate in anesthetized rats; format: functional; method in brief: as §1
[23] = Ratio of IC50 QNB to that of OXO-M was determined; format: functional
Method in brief: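 Rat cerebral cortex binding: IC50 for displacement of the antagonist [3H]QNB divided by IC50 for displacement of the agonist [3H]oxotremorine-M, used as an efficacy index.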

[24] = Ratio of 50% fall in blood pressure to that of rhythmic slow wave activity in anesthetized rats; format: functional; method in brief: as §2
Rattus norvegicus [25] = experiment: Extrapyramidal effects was assessed from the dose producing tremors in anesthetized rats
Rattus norvegicus [26] = species: Rattus norvegicus; experiment: Dose inducing hippocampal rhythmic slow wave activity; format: functional, Hippocampus
Method in brief: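 Male Hooded Lister rats (300-380 g) under urethane anaesthesia, pretreated with atropine methyl nitrate 0.1 mg/kg iv. Dosing iv via femoral vein, saline vehicle. Bipolar electrode in right hippocampal CA1; EEG sampled at 128 Hz. Read-out is change in mean theta power (3–7 Hz).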

Rattus norvegicus [27] = experiment: Dose producing 50 % fall in mean blood pressure in anesthetized rats; format: functional; method in brief: as §1

T2 sequence (P20309 whole entry): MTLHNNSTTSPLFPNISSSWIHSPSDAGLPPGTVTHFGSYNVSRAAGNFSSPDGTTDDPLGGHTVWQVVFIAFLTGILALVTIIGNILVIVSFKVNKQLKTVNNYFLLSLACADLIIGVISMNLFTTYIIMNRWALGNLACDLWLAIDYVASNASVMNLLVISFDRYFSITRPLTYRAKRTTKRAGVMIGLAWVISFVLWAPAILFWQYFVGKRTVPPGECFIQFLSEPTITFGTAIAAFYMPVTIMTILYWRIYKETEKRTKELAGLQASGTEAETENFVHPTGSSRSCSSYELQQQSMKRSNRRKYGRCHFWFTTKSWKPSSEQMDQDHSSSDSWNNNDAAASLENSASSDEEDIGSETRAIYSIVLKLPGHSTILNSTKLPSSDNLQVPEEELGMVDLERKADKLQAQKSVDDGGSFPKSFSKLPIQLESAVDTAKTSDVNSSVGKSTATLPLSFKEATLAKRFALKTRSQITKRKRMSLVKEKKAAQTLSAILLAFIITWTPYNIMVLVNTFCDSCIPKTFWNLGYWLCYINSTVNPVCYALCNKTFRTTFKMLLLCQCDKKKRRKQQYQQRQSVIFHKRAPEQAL

| Compound | IC50 [1] | IC50 [2] | ED50 (Rattus norvegicus [7]) | ED50 (Rattus norvegicus [8]) | ED Arec (Rattus norvegicus [9]) | Ratio [10] | Ratio [11] | further results |
| --- | --- | --- | --- | --- | --- | --- | --- | --- |
| CO/N=C(\C#N)[C@H]1CN2CC[C@H]1C2 | 23 nM | 2300 nM | 0.015 mg/kg | 0.009 mg/kg | 0.0032 mg/kg | 4.7 | 2.8 | IC50 [3]: 1180 nM; IC50 [4]: 380 nM; IC50 [5]: 610 nM; IC50 [6]: 800 nM |
| CO/N=C(/C)C12CCCN(CC1)C2 (centres undefined) | 46 nM | 3400 nM | 0.068 mg/kg | 0.042 mg/kg | 0.068 mg/kg | 1 | 0.6 | pKa [12]: 10.1; logD [13]: 1.65; logD [14]: -1.13 |
| CO/N=C(\Br)[C@@H]1CN2CC[C@H]1C2 | 170 nM | 2300 nM | – | – | – | – | – | – |
| CO/N=C(\Cl)[C@@H]1CN2CC[C@H]1C2 | 100 nM | 8880 nM | – | – | – | – | – | – |
| C#CCO/N=C/[C@H]1CN2CC[C@H]1C2 | – | – | – | – | – | – | – | Ratio [15]: 3.7 |
| CO/N=C(\C#N)C12CCCN(CC1)C2 (centres undefined) | – | – | – | 0.01 mg/kg | – | 4 | 2 | logD [13]: 1.49; IC50 [3]: 99 nM; IC50 [16]: 28 nM; IC50 [17]: 31 nM; IC50 [18]: 49 nM |
| CO/N=C(\Cl)C12CCCN(CC1)C2 (centres undefined) | – | – | – | 0.24 mg/kg | 0.032 mg/kg | 10 | 8.3 | logD [13]: 2.12 |
| CO/N=C(\C#N)[C@@H]1CN2CCC1CC2 | 140 nM | 1130 nM | > 1 mg/kg | > 1 mg/kg | >1 mg/kg | – | – | – |
| CC#CCO/N=C/[C@H]1CN2CC[C@H]1C2 | 115 nM | 2900 nM | – | – | – | – | – | – |
| CO/N=C(\C#N)C1CN2CCC1CC2 (centres undefined) | – | – | – | > 0.56 mg/kg | – | >10.9 | >10.9 | logD [13]: 1.56 |
| C=CCO/N=C/[C@H]1CN2CC[C@H]1C2 | 250 nM | 9700 nM | – | – | – | – | – | – |
| CO/N=C(\C#N)C12CCN(CC1)C2 | – | – | 0.01 mg/kg | 0.0044 mg/kg | 0.0056 mg/kg | 1.8 | 0.79 | IC50 [3]: 1650 nM; IC50 [4]: 300 nM; IC50 [5]: 240 nM; IC50 [6]: 495 nM |
| CO/N=C(\F)[C@H]1CN2CC[C@H]1C2 | 8.5 nM | – | – | – | – | – | – | – |
| CO/N=C(/C#N)C1CN2CCC1CC2 (centres undefined) | 240 nM | 1300 nM | – | – | – | – | – | – |
| O=C1CCCN1CC#CCN1CCCC1 [OXOTREMORINE] | – | – | – | – | – | – | – | Activity (Mus musculus [19]): 3; ED50 (Mus musculus [20]): 0.07 mg/kg; ED Arec (Rattus norvegicus [21]): 0.023 mg/kg |
| CCO/N=C/[C@H]1CN2CC[C@H]1C2 | – | – | – | – | – | – | – | ED50 (Rattus norvegicus [22]): > 1.8 mg/kg; Ratio [23]: 23; Ratio [24]: >7.8; Ratio [15]: >7.8 |
| CO/N=C(\F)C12CCCN(CC1)C2 (centres undefined) | – | – | – | 0.024 mg/kg | – | – | 2 | logD [13]: 1.01 |
| COC(=O)C1=CCCN(C)C1 [ARECOLINE] | – | – | 0.022 mg/kg | 0.024 mg/kg | 0.32 mg/kg | – | – | – |
| CO/N=C(\C#N)[C@@H]1CN2CC[C@H]1C2 | 21 nM | 3175 nM | 0.024 mg/kg | 0.021 mg/kg | 0.005 mg/kg | 4.8 | 4.2 | IC50 [3]: 1500 nM; IC50 [4]: 1200 nM; IC50 [5]: 700 nM; IC50 [6]: 975 nM |
| CCN1C(=O)CC2(CCN(C)CC2)C1=O | – | – | – | – | – | – | – | Activity (Mus musculus [19]): 8.6; ED50 (Mus musculus [20]): 3.8 mg/kg; ED Arec (Rattus norvegicus [21]): 0.35 mg/kg |
| CO/N=C/[C@H]1CN2CC[C@H]1C2 | – | – | – | – | – | – | – | IC50 [3]: 10000 nM; IC50 [4]: 2200 nM; IC50 [5]: 220 nM; IC50 [6]: 1100 nM; Ratio [15]: 1.5 |
| CO/N=C(\C)C1CN2CCC1CC2 (centres undefined) | – | – | > 0.32 mg/kg | > 0.32 mg/kg | – | >1 | >1 | logD [13]: 1.88 |
| CO/N=C(\C#N)[C@H]1CN2CCC1CC2 [SABCOMELINE] | 14 nM | 310 nM | – | – | – | >18.8 | >18.8 | ED50 (Mus musculus [20]): > 10 mg/kg; IC50 [3]: 170 nM; IC50 [4]: 60 nM; IC50 [5]: 180 nM; IC50 [6]: 90 nM; ED50 (Rattus norvegicus [25]): 0.12 mg/kg; ED50 (Rattus norvegicus [22]): > 0.32 mg/kg; ED Arec (Rattus norvegicus [26]): 0.017 mg/kg; ED50 (Rattus norvegicus [27]): > 0.32 mg/kg |
